Reference: ChEMBL document CHEMBL1126204, “Nucleic acid related compounds. 74. Synthesis and biological activity of 2'(and 3')-deoxy-2'(and 3')-methylenenucleoside analogues that function as mechanism-based inhibitors of S-adenosyl-L-homocysteine hydrolase and/or ribonucleotide reductase” (J Med Chem, 1992)
pIC50: −log10 of the molar value.

Columns and labels:
L1210 [1] = test: Concentration required to inhibit the proliferation of L1210 murine leukemia cell line by 50% in presence exogenous necleoside dCyd (100 uM).; assay type: functional, cell-based; conditions: Mus musculus, in the assay text read “1000 uM” for “100 uM”
Outline: (§1)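 L1210 murine leukemia cells in Eagle's MEM with 10% inactivated fetal calf serum, 2 mM L-glutamine and 0.075% NaHCO₃. 5 × 10⁵ cells/mL were exposed to test compound (0.001–500 µM) together with the stated exogenous nucleoside at subtoxic level. Incubated 2 days at 37 °C in humidified CO₂. Viable cells were counted by Coulter counter. IC₅₀ = 50% reduction in viable cell number; mean of 2–4 independent experiments.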

L1210 [2] = test: Antitumor activity in mice bearing L1210 murine leukemia cell line at a dose of 50 mg/kg/day.; assay type: functional, Mus musculus
Outline: (§2)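 DBA/2 mice (20 g) inoculated ip with 10⁶ L1210 leukemia cells; test agent given ip once daily for 5 successive days beginning 1 day after inoculation, dissolved in Eagle's MEM containing 2.5% Tween (250 μL injection). Untreated tumor-bearing controls; read-out mean survival time in days, 7–15 mice per group.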

[3] = In vitro inhibition of FM3A (murine carcinoma) cell proliferation.; assay type: functional; conditions: Mus musculus
Outline: (§3)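 Murine FM3A or L1210 cells in Eagle's MEM with 10% inactivated FCS, 2 mM L-glutamine and 0.075% NaHCO₃, seeded at 5 × 10⁵ cells/mL with compound (0.001–500 µM). After 2 days at 37 °C in humidified CO₂, viable cells were counted with a Coulter counter. IC₅₀ = 50% fewer viable cells; mean of 2–4 experiments.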

[4] = Concentration required to inhibit the proliferation of human T-lymphocyte CEM cells by 50% in presence exogenous necleoside dCyd (100 uM).; assay type: functional, cell-based; conditions: CCRF-CEM, in the assay text read “1000 uM” for “100 uM”
Outline: (§4)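 CEM human T-lymphocytes in RPMI-1640 with 10% inactivated FCS, 2 mM L-glutamine and 0.075% NaHCO₃. Test compound (0.001–500 µM) was co-added with the stated subtoxic exogenous nucleoside(s). Incubated 3 days at 37 °C in humidified CO₂, then viable cells counted by Coulter counter. IC₅₀ is the level giving 50% fewer viable cells; means of 2–4 independent experiments.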

MT4 = test: In vitro inhibition of MT-4 (Human T-lymphocyte) cell proliferation.; assay type: functional, cell-based
Outline: (§5)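 Human Molt/4F, MT-4, and Raji cells (wild-type, TK⁻ or dCK⁻) in RPMI-1640 with 10% inactivated FCS, 2 mM L-glutamine and 0.075% NaHCO₃, seeded at 7.5 × 10⁵ cells/mL with compound (0.001–500 µM). Incubated 3 days at 37 °C in humidified CO₂; viable cells counted by Coulter counter. IC₅₀ = 50% reduction in viable cells; means of 2–4 independent experiments.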

[5] = Concentration required to inhibit the proliferation of human T-lymphocyte CEM/AK-/dCK-(Ado and dCyd kinase deficient) cells by 50%; assay type: functional
Outline: (§6)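 Wild-type CEM and kinase-deficient sublines (AK⁻, dCK⁻, AK⁻/dCK⁻) grown in RPMI-1640 with 10% inactivated FCS, 2 mM L-glutamine and 0.075% NaHCO₃. Cells were exposed to compound at 0.001–500 µM for 3 days at 37 °C in humidified CO₂. Viable cells counted by Coulter counter; IC₅₀ = 50% reduction in viable cells. Mean of 2–4 independent experiments.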

L1210 [6] = test: Antitumor activity in mice bearing L1210 murine leukemia cell line at a dose of 25 mg/kg/day.; assay type: functional, Mus musculus; outline: as §2
[7] = Concentration required to inhibit the proliferation of human T-lymphocyte CEM cells by 50% in presence exogenous necleoside Ado (100 uM).; assay type: functional, cell-based; conditions: CCRF-CEM, in the assay text read “1000 uM” for “100 uM”; outline: as §4
L1210 [8] = test: Concentration required to inhibit the proliferation of L1210 murine leukemia cell line by 50% in presence exogenous necleoside Ado (100 uM).; assay type: functional, cell-based; conditions: Mus musculus, in the assay text read “1000 uM” for “100 uM”; outline: as §1
[9] = Concentration required to inhibit the proliferation of human T-lymphocyte CEM/dCK-(dCyd kinase deficient) cells by 50%; assay type: functional; outline: as §6
L1210 [10] = test: Antitumor activity in mice bearing L1210 murine leukemia cell line at a dose of 12.5 mg/kg/day.; assay type: functional, Mus musculus; outline: as §2
[11] = Concentration required to inhibit the proliferation of human T-lymphocyte CEM cells by 50% in presence exogenous necleoside Ado+dCyd (100 uM).; assay type: functional, cell-based; conditions: CCRF-CEM, in the assay text read “1000 uM” for “100 uM”; outline: as §4
L1210 [12] = test: Antitumor activity in mice bearing L1210 murine leukemia cell line at a dose of 100 mg/kg/day.; assay type: functional, Mus musculus; outline: as §2
L1210 [13] = test: Concentration required to inhibit the proliferation of L1210 murine leukemia cell line by 50% in presence exogenous necleosides dCyd+Ado (100 uM).; assay type: functional, cell-based; conditions: Mus musculus, in the assay text read “1000 uM” for “100 uM”; outline: as §1
L1210 [14] = test: Concentration required to inhibit the proliferation of L1210 murine leukemia cell line by 50% in presence exogenous necleoside Guo (50 uM).; assay type: functional, cell-based; conditions: Mus musculus; outline: as §1
L1210 [15] = test: In vitro inhibition of L1210 (murine leukemia) cell proliferation.; assay type: functional, cell-based; conditions: Mus musculus; outline: as §3
[16] = In vitro inhibition of Molt/4f (Human T-lymphoblast) cell proliferation.; assay type: functional; outline: as §5
CCRF-CEM = test: Concentration required to inhibit the proliferation of human T-lymphocyte CEM/o cells by 50%; assay type: functional, cell-based; outline: as §6
[17] = Concentration required to inhibit the proliferation of human T-lymphocyte CEM/AK-(Ado kinase deficient) cells by 50%; assay type: functional; outline: as §6
CEM (Homo sapiens) = test: Concentration required to inhibit the proliferation of human T-lymphocyte CEM/o cells by 50%

Compound | pIC50 (L1210 [15]) | pIC50 [3] | pIC50 (MT4) | pIC50 [16] | further results
C=C1[C@H](n2cnc3c(O)nc(N)nc32)O[C@H](CO)[C@H]1O | 5.07 | 3.99 | 3.82 | 4.66 | pIC50 (L1210 [1]): 4.77; Mean survival time (L1210 [2]): 5.3 days; pIC50 [4]: 3.87; pIC50 [5]: 3.70; Mean survival time (L1210 [6]): 7.5 days; pIC50 [7]: 4.60; pIC50 (L1210 [8]): 4.26; pIC50 [9]: 3.66; Mean survival time (L1210 [10]): 7.5 days; pIC50 [11]: 3.87; Mean survival time (L1210 [12]): 2 days; pIC50 (L1210 [13]): 4.12; pIC50 (L1210 [14]): 4.29; pIC50 (CCRF-CEM): 5.03; pIC50 [17]: 4.44
C=C1[C@H](n2cnc3c(SC)nc(N)nc32)O[C@H](CO)[C@H]1O | < 3.30 | < 3.30 | < 3.30 | < 3.30 | 
C=C1[C@@H](O)[C@H](n2cnc3c(O)ncnc32)O[C@@H]1CO | < 3.70 | < 3.70 | < 3.70 | < 3.70 | 
C=C1[C@H](n2ccc(=O)[nH]c2=O)O[C@H](CO)[C@H]1O | < 3.30 | < 3.30 | < 3.30 | < 3.30 | 
C=C1[C@@H](O)[C@H](n2cnc3c(N)ncnc32)O[C@@H]1CO | 3.64 | 3.33 | 4.37 | < 3.30 | 

Now from value to molecule, other results behind:

pIC50 (L1210 [15]) | Compound | pIC50 [3] | pIC50 (MT4) | pIC50 [16] | further results
< 3.70 | C=C1[C@@H](O)[C@H](n2cnc3c(N)nc(N)nc32)O[C@@H]1CO | < 3.70 | < 3.70 | < 3.70 | pIC50 [5]: < 3.30; pIC50 [9]: < 3.30; pIC50 (CEM (Homo sapiens)): < 3.30; pIC50 [17]: < 3.30
< 3.30 | C=C1[C@@H](O)[C@H](n2cnc3c(SC)nc(N)nc32)O[C@@H]1CO | < 3.30 | < 3.30 | < 3.30 | 
4.22 | C=C1[C@H](n2cnc3c(O)ncnc32)O[C@H](CO)[C@H]1O | 3.95 | < 3.70 | < 3.70 | 
3.34 | C=C1[C@H](n2cnc3c(N(C)C)nc(N)nc32)O[C@H](CO)[C@H]1O | < 3.30 | < 3.30 | 3.47 | 
3.68 | C=C1[C@@H](O)[C@H](n2cnc3c(S)nc(N)nc32)O[C@@H]1CO | 3.31 | 4.92 | 3.56 | 
< 3.30 | C=C1[C@@H](O)[C@H](n2ccc(=O)[nH]c2=O)O[C@@H]1CO | < 3.30 | 3.35 | < 3.30 | 
